Screens deposited in PubChem BioAssay by several laboratories.
CTSL1 counter: cathepsin L1 inhibition, PFM18AAP counter-screen; inhibition, % at 5.96 µM; actives 0.49% (n = 300,000); recombinant F. hepatica cathepsin L1, Z-Leu-Arg-MCA fluorescence;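 active = inhibition above the mean of all tested compounds plus 3 SD, set per screening campaign, cut at about 17% in these data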;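 note: 0% = plate median of test compound wells and 100% = 1 µM Z-Phe-Ala-diazomethylketone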
UCH37 DUB inh: inhibitors of human deubiquitinating enzyme UCH37. Q9Y5K5. purified proteasome/UCH37, Ub-AMC cleavage fluorescence. inhibition, % (test concentration not listed). actives 0.33% (n = 330,000). AID 588478;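 active = mean inhibition over replicate wells above about 20%, limit read from the data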;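 note: 0% = compound-free wells with enzyme and 100% = wells lacking proteasome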
Target sequence (Q9Y5K5 whole entry, looked up): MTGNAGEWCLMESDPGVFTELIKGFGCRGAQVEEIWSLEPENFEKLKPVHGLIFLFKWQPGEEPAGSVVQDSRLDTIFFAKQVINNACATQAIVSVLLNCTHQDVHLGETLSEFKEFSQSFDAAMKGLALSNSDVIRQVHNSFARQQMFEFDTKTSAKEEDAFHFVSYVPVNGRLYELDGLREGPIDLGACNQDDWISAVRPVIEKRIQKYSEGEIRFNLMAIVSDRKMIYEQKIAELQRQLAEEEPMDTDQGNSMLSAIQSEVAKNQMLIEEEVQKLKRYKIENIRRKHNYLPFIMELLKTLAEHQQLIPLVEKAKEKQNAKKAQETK
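Reagent: Ub-AMC substrate; assay system: Proteasome-associated human UCH37 deubiquitinase; controls: no-proteasome and no-compound wells; read-out: % inhibition of Ub-AMC cleavage fluorescence; timing: 30 min preincubation with enzyme, 25 min cleavage at room temperature; signal: AMC fluorescence from Ub-AMC cleavage, excitation 355 nm, emission 460 nm; buffer or medium: Tris-HCl pH 7.4 plus ovalbumin, ATP-MgCl2, DTT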
UPR XBP1 act: adaptive UPR (XBP1) activation; CHO-XBP1 luciferase reporter, IRE1-XBP1 UPR activation, luminescence; percent of tunicamycin response, DMSO as zero; activation, % at 20 µM; actives 0.33% (n = 330,000); AID 463104;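 active = versus positive control, 20 µM dose yields 30% or more activation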;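 note: 100% = tunicamycin at 10 µg/mL and 0% = DMSO only wells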
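Material: CHO-XBP1 cells stably carrying IRE1-XBP1-driven luciferase reporter / Amount: 1000 cells per well / Compound: 20 µM, 1% DMSO / Times: 6 h treatment, 37 °C / Detection: luciferase luminescence / Measure: % activation of reporter signal versus tunicamycin and DMSO controls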
CHOP inh: CHOP inhibition in unfolded protein response. AID 2732. CHO-K1 CHOP-promoter luciferase, tunicamycin-induced, 15-18 h. actives 3.8% (n = 220,000). inhibition, % at 10 µM;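 active = compounds that reduced the stress-induced luciferase reporter signal by more than about 70% of percent inhibition, limit read from the data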;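 note: 0% = tunicamycin plus vehicle and 100% = wells without tunicamycin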
UPR CHOP act: activators of apoptotic arm of unfolded protein response (CHOP) | CHO-CHOP luciferase reporter, UPR activation, luminescence; percent of tunicamycin response over DMSO baseline | activation, % at 10 µM | AID 449763 | actives 0.34% (n = 330,000);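 active = at 10 µM dose, activation of 40% or more, normalized to positive control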;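 note: 100% = tunicamycin at 10 µg/mL and 0% = DMSO alone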
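System: CHO-CHOP luciferase reporter cell line | Buffer or medium: F12 medium containing 10% fetal bovine serum | Doses: One dose, 10 µM in 0.5% DMSO | Times: 6 h compound exposure at 37 °C after overnight seeding | Signal: Luciferase luminescence | Read-out: % activation vs tunicamycin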
An asterisk follows results filed as active; . = no result shown. Shown is part of a subset that was picked to be rich in hits.

SMILES	CTSL1 counter	UCH37 DUB inh	UPR XBP1 act	CHOP inh	UPR CHOP act
CN(C)c1ccc(C=NNC(=O)c2ccc3c(c2)OCO3)cc1	.	-8.8	.	.	.
COc1cc(/C=C/C(=O)OCC(=O)NCCC2=CCCCC2)ccc1O	3.3	0.1	1.5	14.4	-2.6
COc1ccc(C(C(=O)NC2CCCCC2)N(C(=O)Cc2c[nH]c3ccccc23)c2ccccc2C)cc1OC (stereo not drawn)	-3.0	4.5	-3.8	37.9	1.5
CC(C)OC(=NS(=O)(=O)c1ccc(Cl)cc1)c1ccccc1	.	1.4	.	.	.
CCCCC(=O)N(CCOC)c1nnc(-c2ccccc2C)s1	1.4	-0.9	3.9	73.5*	1.7
CCOc1cc(C=NNC(=O)Cn2nc([N+](=O)[O-])cc2C)cc(Br)c1OCc1ccccc1F	.	5.2	.	.	.
COC(=O)c1ccccc1Sc1c(C=NOC(=O)c2ccccc2)c(C(F)(F)F)nn1C	.	-0.2	.	.	.
CCOCCCNc1ncnc2c1[nH]c1ccccc12	-0.8	-6.5	4.2	47.5	1.3
CCN(C(=O)c1ccc2c(Cl)c3c(nc2c1)CCC3)c1ccc(C)c(C)c1	5.6	1.5	-1.5	91.0*	-1.9
COc1cc(NC(=O)CSc2nnc3ccccn23)cc(OC)c1	.	0.1	-3.2	.	1.6
CON=CNC(=O)C1=NOC(CNc2ncc(C(F)(F)F)cc2Cl)C1 (stereo not drawn)	.	-1.1	.	.	.
CCCCOCCCNc1ncnc2c1[nH]c1ccccc12	-1.0	-22.4	0.4	84.7*	8.3
CCn1c(C)cc(/C=C2/SC(=S)N(CC(=O)O)C2=O)c1C	5.9	20.5*	-3.6	11.0	-0.3
Nc1nonc1C(=O)NCCNCc1c(OCc2ccccc2F)ccc2ccccc12	1.6	4.0	0.8	73.3*	-1.1
Cc1ccsc1C=Nc1ccc(O)cc1	102.3*	16.5	3.3	.	0.2
O=C(C(Cc1ccccc1)n1cccc1)N1CCN(c2ccccc2)CC1 (stereo not drawn)	0.3	2.3	0.0	78.2*	0.7
CC(=O)N(C(C)=O)c1nc(-c2ccccc2)cn1N=Cc1ccccc1	.	4.5	.	.	.
O=C1C2C3C=CC(C4CC34)C2C(=O)N1N=Cc1cccs1 (stereo not drawn)	.	3.6	.	.	.
COc1ccc(/C=N\NC(=O)COc2ccccc2Cl)cc1Cn1nc(C)cc1C	-4.0	.	3.5	80.7*	1.8
Cc1c(C(=O)OC(C)C)sc(N)c1C(=O)OC(C)C	4.4	-1.1	5.6	81.7*	2.6
COc1ccc(Nc2nc(OC)nc(N3CCN(c4ccc(OC)cc4)CC3)n2)cc1	.	3.8	.	77.3*	.
COc1cc2c(cc1NC(=O)COC(=O)CNC(=O)c1ccccc1)oc1ccccc12	24.2*	-10.7	1.5	1.3	4.3
Cc1ccccc1OCc1nc2ccccc2c(=O)n1N=Cc1ccco1	.	-3.2	.	.	.
O=C(NN=Cc1ccccc1C(=O)O)c1ccccc1Br	.	0.0	.	.	.
Cc1c(C(=O)Nc2ccc(F)cc2)oc2ccc(S(=O)(=O)N3CCCC3)cc12	2.9	3.2	-1.5	18.2	-0.7
SMILES	CTSL1 counter	UCH37 DUB inh	UPR XBP1 act	CHOP inh	UPR CHOP act
COC(=O)c1c(NC(=O)CSc2ncnc3[nH]ncc23)sc2c1CCC2	1.7	4.6	-1.5	76.6*	2.8
Cc1ccc(C2=N/C(=C\c3cccnc3)C(=O)O2)cc1	1.2	-0.9	-2.4	21.5	0.4
COc1ccc2cc(C(N)=O)c(=NNC(=O)c3ccco3)oc2c1	.	11.1	.	.	.
CCOC(=O)Nc1ccc2c(c1)Cc1cc([N+](=O)[O-])ccc1-2	.	2.1	.	.	.
CCC1CCC(C(=O)NC(CCSC)C(=O)NCCc2ccc(S(N)(=O)=O)cc2)CC1 (stereo not drawn)	3.3	6.8	2.7	.	-0.3
CC(CC(=O)Nc1cccc(Cl)c1Cl)=NNC(=O)c1ccccc1Br	.	1.5	.	.	.
C=CCn1c(SCc2nc3ccccc3c(=O)[nH]2)nnc1-c1cc2cc(Cl)ccc2o1	-2.2	-4.3	7.4	82.5*	-0.3
O=C(NC(Nc1ncc(S(=O)(=O)c2ccc([N+](=O)[O-])cc2)s1)(C(F)(F)F)C(F)(F)F)c1ccc(Cl)cc1	-0.8	.	5.3	88.1*	6.3
O=C(ON=Cc1ccc(Cl)cc1)C1CCCCC1	.	3.2	.	.	.
Cc1nc2nc(CCNS(=O)(=O)c3ccc(Cl)cc3)cn2nc1C	30.1*	.	-2.9	.	2.4
O=C(O)CCC(=NNc1ccc([N+](=O)[O-])cc1S(=O)(=O)N1CCOCC1)c1cccs1	.	7.7	.	.	.
COc1cc(C)ccc1OCCOc1c(Cl)cc(Cl)cc1Cl	0.0	0.7	0.7	42.6	2.7
CCOP(=O)(OCC)c1nc(-c2ccc(Cl)cc2)oc1NCc1ccccc1	2.7	-148.7	-3.1	91.7*	-1.8
